Compound activity (PubChem)
This excerpt belongs to a sample that is enriched for hits.
HUVEC prolif 384 – human endothelial cell proliferation inhibition; viability, % at 10 µM (by protocol); HUVEC proliferation, CellTiter-Glo luminescence, 72 h; hits give low values; 1.1% of 86,000 active;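 active means viability at or below 30%; inactive means viability above 30%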;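 further: 100% = median luminescence of DMSO-only cell control wells on each plate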
Lung fibro prol – blocks proliferation of human lung fibroblasts; LL 47 human lung fibroblast viability, ATP luminescence; hits give low values; viability, % at 10 µM; 1.1% of 85,000 active; AID 719;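 active means viability at or below 50% in the single dose screen; inactive means viability above 50%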;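 further: compound exposure lasted 72 h before the ATP readout; 100% = median luminescence of untreated cell-only wells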
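Times – overnight cell rest, 72 h compound treatment at 37 °C · Test system – human lung fibroblast line LL 47, low passage · Amount – 1,150 cells in each well · Controls – cell-only wells, no compound · Doses – 0.1% DMSO in all compound wells · Measured by – CellTiter-Glo luminescence · Buffer or medium – IMEM plus 15% FBS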
HCT116 bCat-KO – beta-catenin-lacking colon tumor cell growth suppression | AID 818 | 1.5% of 140,000 active | HCT116 beta-catenin knockout viability, CellTiter-Glo, 60 h; hits give low values | viability, % at 10 µM;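 active means viability at or under a set limit, the compound median less 4 SD, cut at about 6% in these data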;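 further: 0% = Hyamine 1622 control at 20 µM and 100% = untreated cell control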
HCT116 PTEN-null – growth suppressors of cells with PTEN tumor suppressor deletion. HCT116 PTEN-null viability, CellTiter-Glo, 60 h; hits give low values. viability, % at 10 µM. 1.2% of 140,000 active. AID 827;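 active means viability at or below a set limit, 4 SD under the median of all tested compounds, cut at about 3.7% in these data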;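 further: PTEN knockout HCT116 line with beta catenin targeted HCT116 as companion control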
H69AR growth 86K – blocks growth of human H69AR lung tumor cells; 6% of 85,000 active; H69AR lung tumor viability, ATP luminescence, 72 h; hits give low values; AID 598; viability, % at 10 µM;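 active means viability at or below 40%; inactive means viability above 40%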;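 further: multidrug resistant small cell line overexpressing MRP-1 efflux transporter; 100% = mean luminescence of untreated control wells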
The depositor's hits bear a star; x = not tested or not shown.

SMILES	HUVEC prolif 384	Lung fibro prol	HCT116 bCat-KO	HCT116 PTEN-null	H69AR growth 86K
CCn1c(=O)c(=O)[nH]c2cc(C(=O)NC3CCCc4ccccc43)ccc21 (stereo unspecified)	66.1	68.9	29.4	27.1	32.0*
Cc1csc(NC(=O)Nc2ccc(Cl)cc2)n1	92.4	94.9	84.5	90.7	100.2
Cc1cc(C)c2nc(NNC(=O)c3cc(-c4cccs4)nc4ccccc34)sc2c1	x	x	6.4	4.1	x
COc1cccc(/C=N/NC(=O)c2cc3c(OC)cccc3[nH]2)c1O	x	x	6.0*	2.6*	x
CCCCc1nc2ccccc2c(=O)n1NC(=O)c1c(O)c2c(n(CC(C)C)c1=O)CCCC2	113.4	75.6	42.1	44.2	9.7*
CCN(C(=O)COC(=O)c1c2c(nc3ccccc13)/C(=C/c1ccccc1)CC(C)C2)C1CCS(=O)(=O)C1 (stereo unspecified)	x	x	36.7	46.6	x
NC(=O)C1CCN(c2nc(C3CC3)nc3c2nnn3Cc2ccccc2)CC1	93.2	94.2	102.2	109.8	78.1
COc1cccc(C(=O)Nc2ccc3nc(N4CCN(c5ncccn5)CC4)cc(C)c3c2)c1OC	x	x	2.0*	1.7*	x
O=C(/C=C/c1cn(CC(O)CN2CCCCC2)c2ccccc12)c1cccs1 (stereo unspecified)	x	x	2.7*	5.2	x
O=C(Oc1ccc([N+](=O)[O-])cc1)c1cncc(Br)c1	x	x	95.7	101.0	x
COc1cc(-c2nnn(CC(=O)N3CCOCC3)n2)cc(OC)c1OC	103.6	105.3	106.6	109.7	96.5
C1CNCCOCCNCCN1	92.6	105.7	98.9	92.3	107.8
O=C(NCc1ccco1)C(c1ccco1)N(CCc1ccccc1)C(=O)Cn1nnc2ccccc21 (stereo unspecified)	101.0	100.0	84.4	84.9	93.2
CCCCC(=O)Nc1ccc(C(=O)Nc2ccc(S(=O)(=O)Nc3ccc(C)cc3)cc2)cc1	x	x	78.4	81.0	x
Cc1ccc(NC(=O)/C(=C/c2cccc([N+](=O)[O-])c2)NC(=O)C2CCCCC2)c(C)c1	33.0	9.6*	63.7	67.4	26.7*
Cc1ccc(N2CC(C(=O)Nc3nccs3)CC2=O)cc1Cl (stereo unspecified)	17.2*	28.6*	61.5	51.4	86.8
Cn1c(C(=O)NCCN2CCc3ccccc3C2)cc2c(=O)n(C)c3ccccc3c21	74.0	84.0	64.0	59.4	15.1*
CC1CCc2cc(F)ccc2N1C(=O)CSc1nnc2c3ccccc3n(C)c2n1 (stereo unspecified)	x	x	84.0	87.6	x
O=C(Nc1ccccc1)c1ccc(NCc2ccco2)c(S(=O)(=O)N2CCOCC2)c1	85.5	94.2	73.6	89.0	39.3*
Cc1ccc(C2c3c(oc4ccccc4c3=O)C(=O)N2CCCN2CCOCC2)o1 (stereo unspecified)	105.3	98.9	92.0	99.4	95.3
Cc1ccnc(N2C(=O)c3cccc4c([N+](=O)[O-])ccc(c34)C2=O)c1	x	x	1.2*	1.3*	x
CCOC(=O)C(C)Sc1nc2c(cnn2-c2ccc(C)cc2)c(=O)[nH]1 (stereo unspecified)	58.0	89.7	70.0	60.6	19.5*
Cc1cc(NCCCN2CCOCC2)n2ncc(-c3ccc(Cl)cc3)c2n1	62.8	46.0*	63.9	65.6	24.3*
O=C(CSc1ccc2ccccc2c1)Nc1nc2ccccc2[nH]1	x	x	94.4	101.1	x
CC1CCC(NC(=O)C2CCC(CNS(=O)(=O)c3cccc4nsnc34)CC2)CC1 (stereo unspecified)	43.5	67.1	42.5	63.3	17.2*
SMILES	HUVEC prolif 384	Lung fibro prol	HCT116 bCat-KO	HCT116 PTEN-null	H69AR growth 86K
Cc1ccc(OC(=O)c2cccc([N+](=O)[O-])c2)c(-n2nc3ccccc3n2)c1	x	x	81.7	86.1	x
O=C(CC(SCCO)c1ccc2c(c1)OCO2)c1ccco1 (stereo unspecified)	85.4	87.0	107.2	94.5	15.5*
COC(=O)c1ccc(-n2nnnc2SCc2ccccc2OC)cc1	88.8	97.8	28.8	43.0	37.0*
Cc1cccc2nc(CSc3nc4cc([N+](=O)[O-])ccc4s3)cn12	x	x	89.0	97.6	x
O=c1oc2ccccc2cc1-c1nnc(NCc2ccco2)s1	71.1	91.0	58.1	35.1	32.2*
C=CCOC(=O)c1sc(N2C(=O)c3oc4ccccc4c(=O)c3C2c2ccco2)nc1C (stereo unspecified)	34.9	58.0	x	x	17.3*
O=C(CSc1nc(-c2ccccc2F)nc2nc[nH]c12)Nc1c(Cl)cc(Cl)cc1Cl	x	x	100.9	102.5	x
COc1ccccc1-c1c(C#N)c(N)nc2c1CCc1ccccc1-2	x	x	25.6	20.1	x
CCOc1cc2[nH]c(=S)n(CCCN3CCN(C)CC3)c(=O)c2cc1OCC	86.2	98.7	x	x	95.0
C=CCOC(=O)C1=C(C)NC(SCC(=O)N(CC)CC)=C(C#N)C1c1ccco1 (stereo unspecified)	94.0	94.7	89.4	73.4	35.4*
COc1cc(CNCc2ccccn2)ccc1OCC(N)=O	x	x	110.4	101.7	x
Cc1cccc(Cn2c(=O)n(-c3ccc(CC(=O)NCc4ccco4)cc3)c(=O)c3sccc32)c1	88.8	86.8	30.5	24.0	20.3*
Cc1c(CN(C)C)c2c(n1Cc1ccccc1)C(=O)c1ccc(Br)cc1-2	22.4*	45.9*	10.3	8.5	5.5*
COc1cc(/C=C/C(=O)c2ccc(C)c([N+](=O)[O-])c2)cc(OC)c1O	x	x	2.4*	3.0*	x
Nc1ccc(-c2nc3c(Cl)c(N)ccc3[nH]2)cc1	85.4	97.8	87.8	84.3	21.0*
Cc1cc(Nc2nc3ccccc3nc2Cl)n(-c2ccc([N+](=O)[O-])cc2)n1	67.0	67.6	20.1	37.8	21.4*
CCOc1ccc2nc(Cl)c(C3CC(c4ccccc4)=NN3C(=O)c3ccco3)cc2c1 (stereo unspecified)	x	x	95.3	105.5	x
CCN(CC)c1nc(-c2cccc(OC)c2O)nc2ccccc12	82.9	86.9	78.5	70.8	55.3
Cc1ccc(C(=O)N/C(=C\c2cccs2)C(=O)NCCc2c[nH]c3ccccc23)cc1	x	x	66.7	61.7	x
N#Cc1ccc(NC(=O)COC(=O)CSc2nnc(-c3ccc(Cl)cc3)o2)cc1	x	x	90.2	91.6	x
Cc1nc(Cl)c(C(=O)NC(=O)NCc2ccccc2)c(C)c1Cl	x	x	89.6	84.4	x
O=C1CN(C(=O)c2cc3ccccc3oc2=O)C(c2ccc(F)cc2)c2cc(Br)ccc2N1 (stereo unspecified)	x	x	91.0	83.1	x
O=C1Nc2ccc(F)cc2C12SCCS2	x	x	85.0	81.9	x
CCOc1ccc(NC(=O)Nc2cc(OCC(F)(F)F)cc(OCC(F)(F)F)c2)cc1	x	x	40.6	17.5	x
COc1ccccc1C(=O)O/N=C1/CCCc2c1ccc(OC)c2[N+](=O)[O-]	99.9	102.9	92.2	85.3	63.4
CC(C)(C)c1cc(NC(=O)CCSc2nnc3ccccn23)cc(C(C)(C)C)c1	46.2	46.2*	38.2	49.5	53.3
Cc1cccc2cc(C(c3nnnn3C3CCCC3)N3CCOCC3)c(=O)[nH]c12 (stereo unspecified)	97.2	94.3	99.4	100.8	93.9
COc1ccc(NC(=S)Nc2cccc(S(=O)(=O)N3CCCCC3)c2)cc1	x	x	73.7	79.6	x
CCOC(=O)C(C)(C)N(Cc1cccc(C)c1)S(=O)(=O)c1ccc(Cl)c([N+](=O)[O-])c1	x	x	1.7*	3.3*	x
